In ChEMBL document CHEMBL3407343, “Functionalized tetrahydro-1H-pyrido[4,3-b]indoles: a novel chemotype with Sirtuin 2 inhibitory activity” (Eur J Med Chem, 2015):
In brackets after ≈: the same amount, converted by molar mass. Activity calls are given as the source filed them. The rule behind the calls is not given here.

Experiments:
[1] = Cytotoxicity against human IMR90 cells assessed as cell viability after 72 hrs by MTS assay; type: cell-based; conditions: IMR-90, 72 h
[2] = Self-aggregation of the compound in PBS assessed as derived light scattering count rate at 10 uM at pH 7.4 (reference value: 15.5 +/- 0.4 kilocount/sec); type: physicochemical; conditions: buffer, pH 7.4, 10 µM
[3] = Solubility of the compound in phosphate buffer at pH 7.4 at 25 degC by turbimetric method; type: physicochemical
Outline: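 Turbidimetric solubility. Compound from DMSO stock was added to phosphate buffer pH 7.4 at 1–50 µM final, with 1% v/v DMSO. Plate shaken 30 min at 25 °C and absorbance read at 620 nm. Solubility is assigned to the concentration range where absorbance rises two-fold or more, from 3 separate determinations.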

[4] = biological target: T1, NAD-dependent protein deacetylase sirtuin-1 (Homo sapiens, UniProt Q96EB6); assay: Inhibition of human recombinant SIRT1 assessed as deacetylation of N-acetyl lysine residue in p53 (317 to 320) after 30 mins by luciferase-mediated luminescence assay
T1 sequence (Q96EB6 whole entry): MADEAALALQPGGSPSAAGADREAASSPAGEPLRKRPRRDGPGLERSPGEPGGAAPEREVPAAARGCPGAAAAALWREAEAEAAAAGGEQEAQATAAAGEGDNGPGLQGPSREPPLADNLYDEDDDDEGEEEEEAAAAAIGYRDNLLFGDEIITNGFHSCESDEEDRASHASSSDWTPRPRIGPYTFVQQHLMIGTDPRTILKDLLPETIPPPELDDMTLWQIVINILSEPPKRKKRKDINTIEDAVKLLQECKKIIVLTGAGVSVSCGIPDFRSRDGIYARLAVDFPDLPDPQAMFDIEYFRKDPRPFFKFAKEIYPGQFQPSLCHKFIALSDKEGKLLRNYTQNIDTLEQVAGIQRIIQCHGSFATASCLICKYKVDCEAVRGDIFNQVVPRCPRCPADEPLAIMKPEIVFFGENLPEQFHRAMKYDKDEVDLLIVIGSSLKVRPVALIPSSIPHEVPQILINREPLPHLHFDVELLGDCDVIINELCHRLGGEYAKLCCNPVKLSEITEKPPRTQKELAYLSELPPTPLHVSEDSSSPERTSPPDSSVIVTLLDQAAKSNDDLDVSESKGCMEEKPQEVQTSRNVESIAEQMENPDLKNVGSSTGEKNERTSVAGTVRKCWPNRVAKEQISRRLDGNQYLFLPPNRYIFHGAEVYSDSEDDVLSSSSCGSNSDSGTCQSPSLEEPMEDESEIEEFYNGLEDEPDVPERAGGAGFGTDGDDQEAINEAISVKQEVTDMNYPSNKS

[5] = biological target: T2, NAD-dependent protein deacetylase sirtuin-1 (Homo sapiens) (UniProt Q96EB6); assay: Inhibition of human recombinant SIRT1 assessed as deacetylation of N-acetyl lysine residue in p53 (317 to 320) at 10 uM after 30 mins by luciferase-mediated luminescence assay relative to control
T2 sequence (whole entry): T1 sequence (Q96EB6 whole entry)
Outline: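 Recombinant human SIRT1 at 0.1 unit/well, with the enzyme amount chosen from the mid-linear range of a signal-to-noise titration, in Sirt-Glo buffer. Serially diluted inhibitor in DMSO covers a 10^3-fold range, with 2.5% DMSO final. The single-point screen is at a fixed 10 µM. Enzyme and inhibitor were agitated 30 min at 25 °C, then Sirt-Glo reagent added and shaken another 30 min at 25 °C before luminescence was read. Activity is % of the enzyme-only control after blank subtraction. IC50 comes from a sigmoidal fit of % activity against log concentration, run in triplicate across ≥2 independent experiments.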

[6] = Self-aggregation of the compound in PBS assessed as derived light scattering count rate at 1 uM at pH 7.4 (reference value: 15.5 +/- 0.4 kilocount/sec); type: physicochemical; conditions: buffer, pH 7.4, 1 µM
Homo sapiens [7] = species: Homo sapiens; assay: Inhibition of protease (unknown origin) using deacetylated peptide as substrate assessed as luminescence at 10 uM after 30 mins relative to control; set-up: scale not given: the % may be the effect or the level left
Outline: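 Counter-screen without sirtuin: compound from DMSO stock diluted in Sirt-Glo buffer, then Sirt-Glo reagent added carrying non-acetylated control peptide. DMSO was 2.5% v/v. Mixed by shaking 30 min at 25 °C, then luminescence read. Result is % of control (peptide plus reagent in vehicle) after subtracting the vehicle-only blank.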

[8] = biological target: T3, NAD-dependent protein deacetylase sirtuin-2 (Homo sapiens, UniProt Q8IXJ6); assay: Inhibition of human recombinant SIRT2 assessed as deacetylation of N-acetyl lysine residue in p53 (317 to 320) after 30 mins by luciferase-mediated luminescence assay
T3 sequence (Q8IXJ6 whole entry): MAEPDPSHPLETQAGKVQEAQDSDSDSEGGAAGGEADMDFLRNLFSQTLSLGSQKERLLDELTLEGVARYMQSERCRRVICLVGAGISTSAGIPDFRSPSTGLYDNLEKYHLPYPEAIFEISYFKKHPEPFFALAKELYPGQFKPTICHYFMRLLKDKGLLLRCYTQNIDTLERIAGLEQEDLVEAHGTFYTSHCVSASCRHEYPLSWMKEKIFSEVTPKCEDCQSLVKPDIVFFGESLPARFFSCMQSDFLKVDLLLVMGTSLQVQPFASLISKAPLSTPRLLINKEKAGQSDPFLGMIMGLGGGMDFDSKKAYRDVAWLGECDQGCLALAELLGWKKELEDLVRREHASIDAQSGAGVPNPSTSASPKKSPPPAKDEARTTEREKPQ

Homo sapiens [9] = species: Homo sapiens; assay: Selectivity ratio of IC50 for human recombinant SIRT1 to IC50 for human recombinant SIRT2
[10] = Self-aggregation activity of the compound in PBS assessed as derived light scattering count rate at 25 uM at pH 7.4 (reference value: 15.5 +/- 0.4 kilocount/sec); type: physicochemical; conditions: buffer, pH 7.4, 25 µM
[11] = Self-aggregation of the compound in PBS assessed as derived light scattering count rate at 250 uM at pH 7.4 (reference value: 15.5 +/- 0.4 kilocount/sec); type: physicochemical; conditions: buffer, pH 7.4, 250 µM

| SMILES | Activity [2] | IC50 [4] | inhibition [5] | Activity [6] | Activity (Homo sapiens [7]) | IC50 [8] | also measured |
| --- | --- | --- | --- | --- | --- | --- | --- |
| CCCCCCCCn1c2c(c3cc(-c4ccc(S(C)(=O)=O)cc4)ccc31)CN(C(N)=O)CC2 | 29 kC/sec | 28 µM | 51.8% | 15.6 kC/sec | 98.6% | 4 µM | IC50 [1]: 14.5 µM; solubility kinetic [3]: 1.6 µM (≈ 0.771 µg/mL) |
| CCCCCCCCn1c2c(c3cc(-c4cnc(N)nc4)ccc31)CN(CCO)CC2 |  |  | inactive |  |  |  |  |
| CCCCCCCCn1c2c(c3cc(-c4cnc(N)nc4)ccc31)CN(C(N)=O)CC2 |  | 63 µM | inactive |  |  | 14 µM |  |
| Cc1cccc(-c2ccc3[nH]c4c(c3c2)CN(C)CC4)c1 |  |  |  |  |  | 83 µM |  |
| CCCCCCCCn1c2c(c3cc(-c4cccc(C)c4)ccc31)CN(Cc1ccccc1)CC2 | 769 kC/sec | > 100 µM | < 5% | 32 kC/sec | 99% | 8.2 µM |  |
| CN1CCc2[nH]c3ccc(-c4cnc(N)nc4)cc3c2C1 |  |  |  |  |  | > 250 µM |  |
| CCCCCCCCn1c2c(c3cc(-c4cccc(C)c4)ccc31)CN(C)CC2 | 178 kC/sec | 21 µM | 66.4% | 17.9 kC/sec | 98.6% | 6.2 µM | solubility kinetic [3]: 3.1 µM (≈ 1.2 µg/mL) |
| CN1CCc2[nH]c3ccc(-c4ccc(S(C)(=O)=O)cc4)cc3c2C1 |  |  |  |  |  | > 250 µM |  |
| CCCCCCCCn1c2c(c3cc(-c4cnc(N)nc4)ccc31)CN(S(C)(=O)=O)CC2 |  |  | inactive |  |  |  |  |
| CCCCCCCCn1c2c(c3cc(-c4cccc(C)c4)ccc31)CN(Cc1ccc(O)cc1)CC2 |  |  | inactive |  |  |  |  |
| CCCCCCCCn1c2c(c3cc(-c4cccc(C)c4)ccc31)CNCC2 |  | 20 µM | 5.1% |  |  | 10.1 µM | Ratio IC50 (Homo sapiens [9]): 2 |
| CCCCCCCCn1c2c(c3cc(-c4cnc(N)nc4)ccc31)CN(C(=O)OCC)CC2 |  |  | inactive |  |  |  |  |
| CCCCCCCCn1c2c(c3cc(-c4cccc(C)c4)ccc31)CN(C(=O)OCC)CC2 |  |  | inactive |  |  |  |  |
| CCCCCCCCn1c2c(c3cc(-c4ccnc(F)c4)ccc31)CN(C(N)=O)CC2 |  |  | inactive |  |  |  |  |
| CCCCCCCCn1c2c(c3cc(F)ccc31)CN(C)CC2 |  |  | inactive |  |  |  |  |
| O=C(OCc1ccccc1)c1ccccc1 [BENZYL BENZOATE] |  |  |  |  |  |  | Activity [10]: 76 kC/sec; Activity [11]: 1148 kC/sec |
| CCCCCCCCn1c2c(c3cc(-c4ccc(S(C)(=O)=O)cc4)ccc31)CN(C)CC2 | 130.7 kC/sec | > 250 µM | 12.8% | 17 kC/sec | 97.8% | 6 µM | solubility kinetic [3]: 3.1 µM (≈ 1.4 µg/mL); Ratio IC50 (Homo sapiens [9]): > 40 |
| Cc1cccc(-c2ccc3[nH]c4c(c3c2)CNCC4)c1 |  |  |  |  |  | 100 µM |  |
| CCCCCCCCn1c2c(c3cc(-c4cccc(C)c4)ccc31)CN(C(C)C)CC2 | 558 kC/sec | 26 µM | 2.4% | 27 kC/sec | 100% | 11.2 µM | solubility kinetic [3]: 1.6 µM (≈ 0.667 µg/mL) |
| CCCCn1c2c(c3cc(-c4cnc(N)nc4)ccc31)CNCC2 |  |  | inactive |  |  | > 100 µM |  |
| CCCCCCCCn1c2c(c3cc(-c4cnc(N)nc4)ccc31)CNCC2 | 137 kC/sec | 38 µM | 2.4% | 16.1 kC/sec | 96.3% | 11.8 µM | solubility kinetic [3]: 6.3 µM (≈ 2.38 µg/mL) |
| CCCCCCCCn1c2c(c3cc(-c4cnc(N)nc4)ccc31)CN(C)CC2 | 24 kC/sec | > 100 µM | inactive | 15.8 kC/sec | 98.7% | 17.9 µM |  |
| CCCCn1c2c(c3cc(-c4ccc(S(C)(=O)=O)cc4)ccc31)CNCC2 |  |  | inactive |  | 98.6% | 20 µM |  |
| CCCCCCCCn1c2c(c3cc(-c4cnc(N)nc4)ccc31)CN(C(C)C)CC2 | 137 kC/sec | 56 µM | 15.3% | 16.8 kC/sec |  | 20 µM |  |
| CCCCCCCCn1c2c(c3cc(-c4cccc(C)c4)ccc31)CN(C(N)=O)CC2 | 541 kC/sec | > 100 µM | inactive | 19 kC/sec | 97.1% | 7.8 µM |  |
| CC(C)=CCn1c2c(c3cc(-c4cccc(C)c4)ccc31)CN(Cc1ccc(O)cc1)CC2 |  |  | inactive |  |  |  |  |
| CCCCCCCCn1c2c(c3cc(F)ccc31)CN(Cc1ccc(O)cc1)CC2 |  |  | inactive |  |  |  |  |
| CCCCCCCCn1c2c(c3cc(-c4cnc(N)nc4)ccc31)CN(CC)CC2 |  |  | inactive |  |  |  |  |
| CCCCCCCCn1c2c(c3cc(-c4ccnc(F)c4)ccc31)CNCC2 |  |  | 1.1% |  |  |  |  |
| CCCCn1c2c(c3cc(-c4cccc(C)c4)ccc31)CNCC2 |  |  | inactive |  |  | 96 µM |  |
